Activity calls are given as the source filed them. No cut-off for these calls is given here.
Legend:
Sagittaria latifolia [1] = test: Herbicidal activity against Sagittaria latifolia (broadleaf arrowhead) under paddy conditions; format: functional, organism-based
Sagittaria latifolia [2] = test: Pre-emergence herbicidal activity against Sagittaria latifolia (broadleaf arrowhead); format: functional, organism-based
Sagittaria latifolia [3] = test: Post-emergence herbicidal activity against Sagittaria latifolia (broadleaf arrowhead); format: functional, organism-based
Schoenoplectus acutus [4] = test: Herbicidal activity against Schoenoplectus acutus (hardstem bulrush) under paddy conditions; format: functional, organism-based
Schoenoplectus acutus [5] = test: Post-emergence herbicidal activity against Schoenoplectus acutus (hardstem bulrush); format: functional, organism-based
Schoenoplectus acutus [6] = test: Pre-emergence herbicidal activity against Schoenoplectus acutus (hardstem bulrush); format: functional, organism-based
Echinochloa crus-galli [7] = test: Herbicidal activity against Echinochloa crus-galli (barnyard grass) under paddy conditions; format: functional, organism-based
Echinochloa crus-galli [8] = test: Post-emergence herbicidal activity against Echinochloa crus-galli (barnyard grass); format: functional, organism-based
Oryza sativa [9] = test: Herbicidal activity against Oryza sativa (rice) under paddy conditions; format: functional, organism-based
Echinochloa crus-galli [10] = test: Pre-emergence herbicidal activity against Echinochloa crus-galli (barnyard grass); format: functional, organism-based
Oryza sativa [11] = test: Pre-emergence herbicidal activity against Oryza sativa (rice); format: functional, organism-based
Abutilon theophrasti [12] = test: Post-emergence herbicidal activity against Abutilon theophrasti (velvetleaf); format: functional, organism-based
Oryza sativa [13] = test: Post-emergence herbicidal activity against Oryza sativa (rice); format: functional, organism-based
Abutilon theophrasti [14] = test: Pre-emergence herbicidal activity against Abutilon theophrasti (velvetleaf); format: functional, organism-based
Convolvulaceae [15] = test: Herbicidal activity against Convolvulaceae (morning glory family) under paddy conditions; format: functional, organism-based
Convolvulaceae [16] = test: Post-emergence herbicidal activity against Convolvulaceae (morning glory family); format: functional, organism-based
Avena sativa [17] = test: Herbicidal activity against Avena sativa under paddy conditions; format: functional, organism-based
Convolvulaceae [18] = test: Pre-emergence herbicidal activity against Convolvulaceae (morning glory family); format: functional, organism-based
Avena sativa [19] = test: Pre-emergence herbicidal activity against Avena sativa; format: functional, organism-based
Avena sativa [20] = test: Post-emergence herbicidal activity against Avena sativa; format: functional, organism-based
Spodoptera litura = test: Insecticidal activity against Spodoptera litura; format: functional, organism-based
Tetranychus cinnabarinus = test: Insecticidal activity against Tetranychus cinnabarinus (carmine spider mite); format: functional, organism-based
Culex pipiens pallens = test: Insecticidal activity against Culex pipiens pallens (mosquito) at 3 to 5 ppm; format: functional, organism-based
Musca domestica = test: Insecticidal activity against Musca domestica (house fly); format: functional, organism-based
Rhizoctonia solani = test: Fungicidal activity against Rhizoctonia solani at 500 ppm after 7 days by poisoned food technique; format: functional; settings: 168 h, read-out: GI
Method in brief: (§1)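 Cultures kept on potato dextrose agar. Each compound, dissolved in acetone, was added to potato dextrose agar at a final 500 ppm (w/v) (poisoned food technique). A disc cut from the periphery of a seven-day-old culture was inoculated onto each set. Control sets held potato dextrose agar only. The read-out is percentage inhibition of fungal growth relative to control.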

Helminthosporium = test: Fungicidal activity against Helminthosporium oryzae at 500 ppm after 7 days by poisoned food technique; format: functional; settings: 168 h, read-out: GI; method in brief: as §1

## Cc1ccc2[nH]c(CSc3nnc(-c4ccccc4)n3N)nc2c1
Sagittaria latifolia [1]
  Activity: inactive
Sagittaria latifolia [2]
  Activity: inactive
Sagittaria latifolia [3]
  Activity: inactive
Schoenoplectus acutus [4]
  Activity: inactive
Schoenoplectus acutus [5]
  Activity: inactive
Schoenoplectus acutus [6]
  Activity: inactive
Echinochloa crus-galli [7]
  Activity: inactive
Echinochloa crus-galli [8]
  Activity: inactive
Oryza sativa [9]
  Activity: inactive
Echinochloa crus-galli [10]
  Activity: inactive
Oryza sativa [11]
  Activity: inactive
Abutilon theophrasti [12]
  Activity: inactive
Oryza sativa [13]
  Activity: inactive
Abutilon theophrasti [14]
  Activity: inactive
Convolvulaceae [15]
  Activity: inactive
Convolvulaceae [16]
  Activity: inactive
Avena sativa [17]
  Activity: inactive
Convolvulaceae [18]
  Activity: inactive
Avena sativa [19]
  Activity: inactive
Avena sativa [20]
  Activity: inactive
Spodoptera litura
  Activity: inactive
Tetranychus cinnabarinus
  Activity: inactive
Culex pipiens pallens
  Activity: Active
Musca domestica
  Activity: inactive
Rhizoctonia solani
  inhibition of growth at 500 ppm: 70.5%
Helminthosporium
  inhibition of growth at 500 ppm: 81.2%

## Clc1cccc(-c2nnc(SCc3nc4ccccc4[nH]3)o2)c1
Sagittaria latifolia [1]
  Activity: inactive
Sagittaria latifolia [2]
  Activity: inactive
Sagittaria latifolia [3]
  Activity: inactive
Schoenoplectus acutus [4]
  Activity: inactive
Schoenoplectus acutus [5]
  Activity: inactive
Schoenoplectus acutus [6]
  Activity: inactive
Echinochloa crus-galli [7]
  Activity: inactive
Echinochloa crus-galli [8]
  Activity: inactive
Oryza sativa [9]
  Activity: inactive
Echinochloa crus-galli [10]
  Activity: inactive
Oryza sativa [11]
  Activity: inactive
Abutilon theophrasti [12]
  Activity: inactive
Oryza sativa [13]
  Activity: inactive
Abutilon theophrasti [14]
  Activity: inactive
Convolvulaceae [15]
  Activity: inactive
Convolvulaceae [16]
  Activity: inactive
Avena sativa [17]
  Activity: inactive
Convolvulaceae [18]
  Activity: inactive
Avena sativa [19]
  Activity: inactive
Avena sativa [20]
  Activity: inactive
Spodoptera litura
  Activity: inactive
Tetranychus cinnabarinus
  Activity: inactive
Culex pipiens pallens
  Activity: Active
Musca domestica
  Activity: inactive
Rhizoctonia solani
  inhibition of growth at 500 ppm: 69.4%
Helminthosporium
  inhibition of growth at 500 ppm: 89.7%

## c1ccc(-c2nnc(SCc3nc4ccccc4[nH]3)s2)cc1
Sagittaria latifolia [1]
  Activity: inactive
Sagittaria latifolia [2]
  Activity: inactive
Sagittaria latifolia [3]
  Activity: inactive
Schoenoplectus acutus [4]
  Activity: inactive
Schoenoplectus acutus [5]
  Activity: inactive
Schoenoplectus acutus [6]
  Activity: inactive
Echinochloa crus-galli [7]
  Activity: inactive
Echinochloa crus-galli [8]
  Activity: inactive
Oryza sativa [9]
  Activity: inactive
Echinochloa crus-galli [10]
  Activity: inactive
Oryza sativa [11]
  Activity: inactive
Abutilon theophrasti [12]
  Activity: inactive
Oryza sativa [13]
  Activity: inactive
Abutilon theophrasti [14]
  Activity: inactive
Convolvulaceae [15]
  Activity: inactive
Convolvulaceae [16]
  Activity: inactive
Avena sativa [17]
  Activity: inactive
Convolvulaceae [18]
  Activity: inactive
Avena sativa [19]
  Activity: inactive
Avena sativa [20]
  Activity: inactive
Spodoptera litura
  Activity: inactive
Tetranychus cinnabarinus
  Activity: inactive
Culex pipiens pallens
  Activity: Active
Musca domestica
  Activity: inactive
Rhizoctonia solani
  inhibition of growth at 500 ppm: 69.8%
Helminthosporium
  inhibition of growth at 500 ppm: 74.3%
